Assay outcomes: PubChem, The Scripps Research Institute Molecular Screening Center
Most compounds without a hit are left out; they make up all but 3.3% or so of the library.
ABHD4 inh: inhibits mouse alpha/beta hydrolase domain 4; Q8VD66; AID 720543; purified mABHD4, FP-Rh probe fluorescence polarization; 0.54% of 370,000 active; inhibition, % at 8.92 µM;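 active = inhibition exceeding the mean over every tested compound plus 3 SD, cut at about 30% in these data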;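 note: 0% = plate median of compound wells and 100% = S159A mutant with DMSO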
Target sequence (Q8VD66 whole entry, looked up, the tested form may be a part): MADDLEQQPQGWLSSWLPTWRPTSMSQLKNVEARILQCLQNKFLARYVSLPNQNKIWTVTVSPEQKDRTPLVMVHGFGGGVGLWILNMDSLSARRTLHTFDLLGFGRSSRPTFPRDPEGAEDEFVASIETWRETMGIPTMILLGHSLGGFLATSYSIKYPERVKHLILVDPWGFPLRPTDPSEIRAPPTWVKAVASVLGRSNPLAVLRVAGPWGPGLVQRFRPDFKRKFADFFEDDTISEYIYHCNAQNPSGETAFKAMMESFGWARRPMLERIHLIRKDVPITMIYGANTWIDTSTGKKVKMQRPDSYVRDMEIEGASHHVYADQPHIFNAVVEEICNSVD
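Test system: mABHD4 protein | Buffer or medium: HEPES pH 7.0 buffer, 150 mM NaCl, 0.01% Pluronic F-127 | Probe or stimulus: FP-Rh fluorescent activity-based probe, added after compound pre-incubation | Timing: Pre-incubation 45 min, probe exposure 60 min, at 25 °C | Technique: Fluorescence polarization, excitation 525 nm, emission 598 nm, BODIPY TMR filters | Repeats: Single well per compound (singlicate)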
SIAE primary: inhibitors of human sialic acid acetylesterase SIAE; SIAE FP-Rh probe binding, fluorescence polarization; inhibition, % at 9.66 µM; AID 1053197; 0.69% of 370,000 active;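 active = inhibition above a cutoff: mean of compounds within the control limits plus 3 SD of those, cut at about 17% in these data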;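 note: 0% = plate median of compound wells and 100% = probe without SIAE protein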
HTRA1 inhibitor: inhibitors of human serine peptidase HTRA1; recombinant HTRA1, FP-rhodamine activity-based probe, fluorescence polarization; inhibition, % at 5.96 µM; Q92743; 0.5% of 340,000 active; AID 504803; in the data active = inhibition above about 36%;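 note: 0% = enzyme with DMSO and 100% = wells lacking enzyme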
PRMT1 inh: PRMT1 (human) inhibition, primary screen; inhibition, % at 2.79 µM; recombinant PRMT1, activity-based probe fluorescence polarization; Q99873; AID 652257; 1.3% of 370,000 active;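 active = inhibition above about 21% made by adding two undisclosed values, limit read from the data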
Target sequence (Q99873 whole entry, looked up): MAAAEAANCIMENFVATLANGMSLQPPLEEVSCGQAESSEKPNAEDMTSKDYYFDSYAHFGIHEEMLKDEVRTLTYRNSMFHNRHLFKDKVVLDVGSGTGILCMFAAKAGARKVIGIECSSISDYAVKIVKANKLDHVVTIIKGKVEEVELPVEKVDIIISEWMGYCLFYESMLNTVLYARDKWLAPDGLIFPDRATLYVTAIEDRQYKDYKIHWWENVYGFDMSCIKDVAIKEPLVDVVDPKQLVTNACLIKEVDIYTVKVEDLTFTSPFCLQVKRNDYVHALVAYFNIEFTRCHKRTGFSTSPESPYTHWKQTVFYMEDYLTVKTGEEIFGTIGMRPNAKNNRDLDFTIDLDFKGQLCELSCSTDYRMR
rCAG binder: molecules binding r(CAG) RNA repeats | inhibition, % at 3 µM | 1.3% of 370,000 active | r(CAG) RNA repeat, TO-PRO-1 dye displacement fluorescence;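 active = inhibition above the plate cutoff, the mean of all test compounds on that plate plus 3 SD, cut at about 35% in these data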;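 note: 0% = DMSO alone and 100% = 100 µM mitoxantrone as full dye displacement; higher means more dye released from RNA so lower well fluorescence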
HTRA1 inh conf: HTRA1 (human) inhibition, confirmation; shares compounds with HTRA1 inhibitor; recombinant HTRA1, FP-rhodamine activity-based probe, fluorescence polarization; inhibition, % at 5.96 µM; 66% of 1,600 active; AID 540248;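 active = mean inhibition over three repeats above a set limit taken from the earlier primary screen, cut at about 37% in these data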;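 note: 0% = HTRA1 with DMSO and 100% = wells lacking HTRA1; inhibitors block probe binding so polarization drops and inhibition rises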
rCAG binder conf: r(CAG) RNA repeat binding, confirmation | shares compounds with rCAG binder | TO-PRO-1 dye displacement fluorescence | inhibition, % at 3 µM | 70% of 4,300 active | AID 652065;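 active = inhibition above a per-plate cutoff, the mean inhibition of sample wells plus 3 SD, cut at about 35% in these data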;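 note: loss of TO-PRO-1 fluorescence as compound displaces dye from 1x1 AA loop RNA; 0% = DMSO only wells and 100% = 100 µM mitoxantrone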
DNA CAG counter: DNA CAG dye complex inhibition counter-screen. 94% of 4,300 active. shares compounds with rCAG binder. d(CAG) DNA oligo TO-PRO-1 dye displacement, fluorescence. AID 652068. inhibition, % at 3 µM;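 active = inhibition above its plate's cutoff, the mean test-well inhibition plus 3 SD, cut at about 4.8% in these data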;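 note: 0% = DNA dye mix with DMSO and 100% = 100 µM mitoxantrone; hits displace the dye from DNA and so lower well fluorescence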
PRMT1 confirm: confirmation of human PRMT1 inhibitors; shares compounds with PRMT1 inh; recombinant His-PRMT1, activity-based probe fluorescence polarization; inhibition, % at 2.79 µM; 42% of 3,300 active; AID 687036;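 active = mean inhibition across replicates above the hit cutoff derived for the earlier primary screen, cut at about 22% in these data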
mABHD4 conf: confirmation of mouse ABHD4 inhibitors | shares compounds with ABHD4 inh | purified mABHD4, FP-Rh probe fluorescence polarization | inhibition, % at 8.92 µM | 55% of 1,800 active;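 active = mean inhibition across replicates above the hit cutoff set in the primary screen, cut at about 30% in these data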;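 note: 0% = wild-type ABHD4 with DMSO and 100% = catalytically dead S159A mutant with DMSO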
SIAE confirm: human SIAE inhibition, confirmation; SIAE FP-Rh activity-based probe, fluorescence polarization; shares compounds with SIAE primary; 13% of 2,300 active; inhibition, % at 9.66 µM; AID 1117263;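 active = mean inhibition of the replicates above the hit cutoff set in the primary screen, cut at about 17% in these data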;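 note: 0% = SIAE with DMSO and probe and 100% = probe without SIAE; inhibitors lower polarization as more probe stays unbound to SIAE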
Starred values were filed as active, the others as inactive; i = inactive; / = no result shown.

SMILES	ABHD4 inh	SIAE primary	HTRA1 inhibitor	PRMT1 inh	rCAG binder	HTRA1 inh conf	mABHD4 conf	SIAE confirm	others
N#CC1=C(N)Oc2cc(O)c(Cl)cc2C1c1ccccc1F (stereo unspecified)	3	-1	-7	5	5	/	/	/
C/C(=N/Nc1ccc([N+](=O)[O-])cc1)c1c[nH]c2ccccc12	27	34*	46*	7	34	81*	/	-6
Cc1ccc(N=Cc2cc3c(cc2[N+](=O)[O-])OCO3)cc1[N+](=O)[O-]	42*	4	/	25*	39*	/	30*	/	rCAG binder conf=9;DNA CAG counter=4.9*
CN(/N=C/c1ccc(O)cc1O)c1ncc(C(F)(F)F)cc1Cl	7	19*	56*	0	2	89*	/	2
CN(C(=S)Nc1ccc(Oc2ccccc2)cc1)c1ccc(O)cc1	35*	21*	45*	11	11	-13	6	-3
C/C(=N\Nc1ccc(Cl)c(C(=O)O)c1)c1cccs1	7	-3	2	17	11	/	/	/
C/C(=N\NC(=O)c1ccc(N2CCCC2=O)cc1)c1ccccc1	-1	-1	-2	0	0	/	/	/
C/C(CCc1ccco1)=N/NC(=O)CCC(=O)Nc1ccc(Br)cc1	0	-8	-29	3	5	/	/	/
CCOC(=O)c1sc(N=NC2=C(O)CCCC2=O)c(C(=O)OCC)c1C	52*	22*	48*	6	57*	38*	34*	0	rCAG binder conf=33;DNA CAG counter=17*
COc1cc(OC)cc(C(=O)/C=C2\Sc3ccccc3N2C)c1	-4	6	-4	0	-1	/	/	/
COC(=O)c1cc2c(c3c4cc(F)ccc4n(S(=O)(=O)c4cccc(C)c4)c13)C(=O)N(Cc1ccc(N(C)C)cc1)C2	1	10	/	-1	11	/	/	/
Oc1ccc(/C=N/n2c(-c3ccccc3)n[nH]c2=S)cc1	-1	11	1	6	2	/	/	/
O=C(Cc1ccccc1F)Nc1cc(S(=O)(=O)N2CCOCC2)ccc1N1CCCC1	-7	1	/	5	4	/	/	/
COCCN(C)Cc1nc(C(c2ccccc2)c2ccccc2)no1	0	-2	4	-2	-7	/	/	/
C#CCn1cc(/C=N/Nc2nc3ccccc3[nH]2)c2ccccc21	24	55*	43*	-3	22	45*	/	61*
O=C1Nc2ccccc2/C1=N\N=C\c1ccc(O)c(O)c1	48*	4	49*	33*	33	78*	44*	/
O=c1[nH]c(=S)[nH]cc1Oc1ccccc1	3	0	-10	2	1	/	/	/
Oc1ccc(NCc2ccccc2OCc2ccccc2F)cc1	49*	34*	63*	12	2	21	50*	10
CCCn1nc([N+](=O)[O-])c(C(C#N)c2nc3ccccc3o2)c(Cl)c1=O (stereo unspecified)	80*	22*	69*	22*	80*	83*	95*	5	rCAG binder conf=77*;DNA CAG counter=37*
O=C(COc1ccccc1)Nc1nc2ccccc2[nH]1	-4	7	0	-1	-3	/	/	/
Oc1ccc(/C=N/N2CCCCC2)c(O)c1O	31*	6	38*	23*	15	33	15	/
O=C(N/N=C\c1c(O)ccc2ccccc12)c1cncc(Br)c1	34*	31*	53*	-4	-2	50*	25	6
Cc1cc(-c2ccc(C)c(S(=O)(=O)N3CCN(c4ccccn4)CC3)c2)on1	4	-6	-29	6	-1	/	/	/
O=Nc1c(O)c2ccccc2c2ccccc12	51*	30*	62*	2	16	78*	58*	24*
Nc1cc2cccnc2cc1Cl	53*	-3	46*	13	41*	-1	36*	/	rCAG binder conf=5;DNA CAG counter=1
SMILES	ABHD4 inh	SIAE primary	HTRA1 inhibitor	PRMT1 inh	rCAG binder	HTRA1 inh conf	mABHD4 conf	SIAE confirm	others
CN(Cc1cc(Cl)cc(Cl)c1O)Cc1c(O)ccc2ccccc12	30*	5	52*	1	8	62*	18	/
COc1ccc(C(NC(C)=O)c2cc(Cl)c3cccnc3c2O)cc1 (stereo unspecified)	7	19*	70*	-4	1	80*	/	20*
O=C1/C(=C\c2ccc(O)c(O)c2)C(c2ccccc2)=NN1c1ccccc1	28	28*	58*	9	74*	97*	/	11	rCAG binder conf=81*;DNA CAG counter=44*
C/C=C/C(=O)N1CCc2cc(S(=O)(=O)N(C)Cc3ccco3)ccc21	2	2	/	-6	6	/	/	/
CCNC(=O)c1c(NC(C)=O)sc2c1CCCC2	-7	-2	-2	3	0	/	/	/
CCC(=O)NC(c1ccc(Cl)cc1Cl)c1ccc2cccnc2c1O (stereo unspecified)	19	19*	74*	-4	1	73*	/	15
O=C(Cc1ccccc1F)Nc1nnc(-c2cccnc2)s1	1	2	/	-1	5	/	/	/
CC(=O)c1ccc(NC(=O)c2sc3nc(N4CCOCC4)c4c(c3c2N)CCCC4)cc1	-3	0	-3	20	5	/	/	/
CC(=O)NC(c1ccccc1)c1cc(Cl)c2cccnc2c1O (stereo unspecified)	13	20*	70*	-5	0	72*	/	17*
Cc1ccc(S(=O)(=O)Nc2nc(C)c(NC(=O)Nc3ccc(Cl)cc3Cl)s2)cc1	17	35*	13	1	62*	/	/	29*	rCAG binder conf=59*;DNA CAG counter=24*
N#CCCn1cc(C(=O)CN2C(=O)NC3(CCc4ccccc43)C2=O)c2ccccc21 (stereo unspecified)	-12	-9	-10	-1	6	/	/	/
CCn1nc([N+](=O)[O-])c(C(C#N)c2nc3cc(C(F)(F)F)ccc3s2)c(Cl)c1=O (stereo unspecified)	85*	23*	79*	28*	94*	76*	101*	18*	rCAG binder conf=87*;DNA CAG counter=60*;PRMT1 confirm=31*
NS(=O)(=O)c1ccc(CNC(=O)c2ccc(NS(=O)(=O)c3cccs3)cc2)cc1	-1	5	4	4	2	/	/	/
CCOc1ccccc1CNc1ccc(O)cc1	57*	34*	61*	19	13	24	/	6
O=[N+]([O-])c1ccc(N/N=C/c2ccc(O)c(O)c2O)c(S(=O)(=O)N2CCOCC2)c1	37*	28*	74*	35*	69*	74*	58*	-3	rCAG binder conf=84*;DNA CAG counter=52*;PRMT1 confirm=56*
O=C(c1cc(F)cc(F)c1)N1CCCC(c2nc(-c3cccs3)no2)C1 (stereo unspecified)	6	6	/	2	2	/	/	/
O=C(O)c1cccc(NC(=O)c2cn(-c3ccccc3)nc2-c2ccncc2)c1	-38	-3	6	-1	14	/	/	/
